Reference: ChEMBL document CHEMBL1157731, “Novel KCNQ2/Q3 agonists as potential therapeutics for epilepsy and neuropathic pain” (J Med Chem, 2010)
The source made the active and inactive calls.

Experiments:
[1] = molecular target: Sodium-dependent serotonin transporter (Homo sapiens) (UniProt P31645); assay: Binding affinity to SERT at 10 uM by displacement assay
Rattus norvegicus [2] = assay: Antinociceptive activity in formalin-treated Sprague-Dawley rat model assessed as reduction in hind paw flinches at 34 mg/kg, po measured during 11 to 60 mins of phase 2 flinches; format: functional; set-up: scale not given: the % may be the effect or the level left
Procedure, shortened: (§1)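 A small metal band was glued to the right hind paw of male Sprague-Dawley rats 1 h before testing. Compound given po in 0.5% methylcellulose 1 h before the test, then 50 μL of 2.5% formalin injected sc into the dorsal paw. Flinches counted electromagnetically for 60 min; phase II covers 11-60 min post-injection.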

[3] = molecular target: Adrenergic receptor alpha-1 (Rattus norvegicus) (UniProt P15823+P23944+P43140); assay: Displacement of [3H]prazosin from adrenergic receptor 1 alpha in rat cerebral cortex at 10 uM; format: tissue-based
Rattus norvegicus [4] = organism: Rattus norvegicus; assay: Displacement of [3H]DTG from sigma opioid receptor in rat cerebral cortex; format: tissue-based
Mus musculus [5] = assay: Anticonvulsant activity against maximal electroshock-induced seizures in po dosed CD1 mouse model treated 30 mins before electroshock application; format: functional, organism-based
Procedure, shortened: (§2)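 Male CD-1 mice dosed po (10 mL/kg in 5% DMSO/95% of 0.5% HPMC/1% Tween 80) 30 min before corneal electroshock at 50 mA for 0.2 s, with 1% proparacaine in each eye. Latency to hindlimb extension recorded to 0.1 s. No extension within 6 s scored as protected (latency 6 s). Reported as protected/tested (8 per group), or EC50 derived from latency scores.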

[6] = molecular target: Beta-1 adrenergic receptor (Homo sapiens) (UniProt P08588); assay: Displacement of [3H](-)CGP12177 from human recombinant beta 1 adrenergic receptor expressed in HEK293 cells at 10 uM; format: cell-based
Beta-1 adrenergic receptor (Homo sapiens), sequence (P08588 whole entry, looked up): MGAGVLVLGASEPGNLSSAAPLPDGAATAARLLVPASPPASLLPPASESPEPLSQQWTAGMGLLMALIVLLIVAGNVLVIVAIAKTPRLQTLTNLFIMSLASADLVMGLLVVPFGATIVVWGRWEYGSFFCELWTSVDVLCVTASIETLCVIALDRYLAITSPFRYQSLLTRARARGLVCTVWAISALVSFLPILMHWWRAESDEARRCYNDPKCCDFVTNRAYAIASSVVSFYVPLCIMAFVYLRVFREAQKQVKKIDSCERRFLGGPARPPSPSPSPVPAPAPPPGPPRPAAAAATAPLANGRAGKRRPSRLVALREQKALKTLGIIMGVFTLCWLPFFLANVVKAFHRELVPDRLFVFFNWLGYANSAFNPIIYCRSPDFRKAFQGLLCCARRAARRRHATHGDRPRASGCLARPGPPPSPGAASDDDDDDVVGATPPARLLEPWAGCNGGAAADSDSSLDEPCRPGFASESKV

Mus musculus [7] = assay: Anticonvulsant activity against maximal electroshock-induced seizures in CD1 mouse model at 20 mg/kg, po treated 30 mins before electroshock application; format: functional, organism-based; set-up: dose 20 mg/kg; procedure, shortened: as §2
Rattus norvegicus [8] = assay: Analgesic activity in Sprague-Dawley rat assessed as reduction of spinal nerve ligation-induced allodynia score at 10 mg/kg, po; format: functional; set-up: scale not given: the % may be the effect or the level left
Procedure, shortened: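 Male Sprague-Dawley rats; L5 spinal nerve tightly ligated with 4.0 silk distal to the DRG under halothane, then 2-3 weeks recovery. Dosed po in 0.5% methylcellulose. Von Frey tactile withdrawal thresholds measured on a wire mesh floor, top threshold 15 g. Baseline taken just before dosing; testing at 1 and 2 h post-dose.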

[9] = molecular target: Kappa-type opioid receptor (Rattus norvegicus) (UniProt P34975); assay: Displacement of [3H]U69593 from rat recombinant kappa opioid receptor expressed in CHO cells at 10 uM; format: cell-based
Kappa-type opioid receptor (Rattus norvegicus), sequence (P34975 whole entry): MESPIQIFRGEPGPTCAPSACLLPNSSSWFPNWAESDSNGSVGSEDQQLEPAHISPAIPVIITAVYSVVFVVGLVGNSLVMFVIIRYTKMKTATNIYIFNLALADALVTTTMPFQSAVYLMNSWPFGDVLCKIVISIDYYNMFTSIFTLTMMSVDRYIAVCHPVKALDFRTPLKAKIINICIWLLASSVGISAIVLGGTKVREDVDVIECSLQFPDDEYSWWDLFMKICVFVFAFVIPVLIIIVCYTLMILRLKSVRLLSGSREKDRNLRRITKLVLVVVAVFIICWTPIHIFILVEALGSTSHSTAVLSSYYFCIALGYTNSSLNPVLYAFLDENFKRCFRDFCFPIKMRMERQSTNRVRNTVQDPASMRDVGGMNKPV

[10] = Binding affinity to Calcium channel diltiazem site at 10 uM by displacement assay
Rattus norvegicus [11] = assay: Antinociceptive activity in formalin-treated Sprague-Dawley rat model assessed as reduction in hind paw flinches at 10 mg/kg, po measured during 11 to 60 mins of phase 2 flinches; format: functional; set-up: scale not given: the % may be the effect or the level left; procedure, shortened: as §1
Rattus norvegicus [12] = assay: Analgesic activity in po dosed Sprague-Dawley rat assessed as reduction of spinal nerve ligation-induced allodynia score; format: functional
Procedure, shortened: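 L5 spinal nerve tightly ligated distal to the DRG under halothane in male Sprague-Dawley rats, followed by 2-3 weeks of recovery. Von Frey withdrawal thresholds taken on a wire-mesh floor (top threshold 15 g), with baseline measured before dosing. Compound given po in 0.5% methylcellulose; testing at 1 and 2 h post-dose.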

[13] = molecular target: Delta-type opioid receptor (Homo sapiens) (UniProt P41143); assay: Displacement of [3H]DADLE from human recombinant delta opioid receptor expressed in CHO cells at 10 uM; format: cell-based
Delta-type opioid receptor (Homo sapiens), sequence (P41143 whole entry): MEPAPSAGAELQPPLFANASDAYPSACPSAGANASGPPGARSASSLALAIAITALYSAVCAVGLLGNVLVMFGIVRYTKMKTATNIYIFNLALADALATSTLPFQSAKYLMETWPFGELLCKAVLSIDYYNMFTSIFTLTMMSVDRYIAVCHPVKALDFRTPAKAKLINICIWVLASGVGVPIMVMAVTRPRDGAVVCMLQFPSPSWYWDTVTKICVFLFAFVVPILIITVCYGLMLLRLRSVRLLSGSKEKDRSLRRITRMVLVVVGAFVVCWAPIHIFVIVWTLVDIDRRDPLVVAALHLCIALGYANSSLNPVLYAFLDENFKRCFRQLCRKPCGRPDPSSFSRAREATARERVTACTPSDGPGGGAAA

[14] = molecular target: Kappa-type opioid receptor (Rattus norvegicus) (UniProt P34975); assay: Displacement of [3H]U69593 from rat recombinant kappa opioid receptor expressed in CHO cells at 30 uM; format: cell-based
[15] = Binding affinity to Calcium channel DHP site at 10 uM by displacement assay
[16] = Binding affinity to voltage-dependent N-type calcium channel at 10 uM by displacement assay
[17] = molecular target: Mu-type opioid receptor (Homo sapiens) (UniProt P35372); assay: Displacement of [3H]diprenorphine from human recombinant mu opioid receptor expressed in HEK293 cells at 10 uM; format: cell-based
Mu-type opioid receptor (Homo sapiens), sequence (P35372 whole entry): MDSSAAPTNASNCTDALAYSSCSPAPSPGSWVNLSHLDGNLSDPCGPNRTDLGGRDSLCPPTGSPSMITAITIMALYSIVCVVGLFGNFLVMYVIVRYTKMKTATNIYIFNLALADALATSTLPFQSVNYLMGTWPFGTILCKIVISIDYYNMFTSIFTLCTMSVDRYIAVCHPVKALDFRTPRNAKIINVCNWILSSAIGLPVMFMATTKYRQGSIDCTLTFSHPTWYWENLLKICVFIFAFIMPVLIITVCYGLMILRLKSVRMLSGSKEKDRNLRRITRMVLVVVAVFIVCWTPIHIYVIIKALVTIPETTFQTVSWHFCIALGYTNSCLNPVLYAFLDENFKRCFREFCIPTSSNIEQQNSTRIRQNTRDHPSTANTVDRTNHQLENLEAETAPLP

[18] = molecular target: Cannabinoid receptor 1 (Homo sapiens) (UniProt P21554); assay: Displacement of [3H]CP-55940 from human recombinant CB1 receptor expressed in CHO cells at 10 uM; format: cell-based
Cannabinoid receptor 1 (Homo sapiens), sequence (P21554 whole entry): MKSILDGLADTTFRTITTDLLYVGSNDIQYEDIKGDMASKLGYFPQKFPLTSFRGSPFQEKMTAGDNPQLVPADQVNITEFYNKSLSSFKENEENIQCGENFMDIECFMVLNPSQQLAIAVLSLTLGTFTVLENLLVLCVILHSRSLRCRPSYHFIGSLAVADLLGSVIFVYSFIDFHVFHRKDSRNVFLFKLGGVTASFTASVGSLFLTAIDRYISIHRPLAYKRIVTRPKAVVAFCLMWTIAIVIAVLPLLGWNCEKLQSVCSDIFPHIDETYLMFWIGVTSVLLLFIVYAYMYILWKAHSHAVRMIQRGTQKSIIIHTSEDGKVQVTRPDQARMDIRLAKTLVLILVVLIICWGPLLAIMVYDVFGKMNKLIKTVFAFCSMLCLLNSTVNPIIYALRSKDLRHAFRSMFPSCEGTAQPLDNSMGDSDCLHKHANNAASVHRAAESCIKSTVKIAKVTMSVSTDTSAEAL

[19] = molecular target: Cannabinoid receptor 2 (Homo sapiens) (UniProt P34972); assay: Displacement of [3H]WIN-55212-2 from human recombinant CB2 receptor expressed in CHO cells at 10 uM; format: cell-based
Cannabinoid receptor 2 (Homo sapiens), sequence (P34972 whole entry): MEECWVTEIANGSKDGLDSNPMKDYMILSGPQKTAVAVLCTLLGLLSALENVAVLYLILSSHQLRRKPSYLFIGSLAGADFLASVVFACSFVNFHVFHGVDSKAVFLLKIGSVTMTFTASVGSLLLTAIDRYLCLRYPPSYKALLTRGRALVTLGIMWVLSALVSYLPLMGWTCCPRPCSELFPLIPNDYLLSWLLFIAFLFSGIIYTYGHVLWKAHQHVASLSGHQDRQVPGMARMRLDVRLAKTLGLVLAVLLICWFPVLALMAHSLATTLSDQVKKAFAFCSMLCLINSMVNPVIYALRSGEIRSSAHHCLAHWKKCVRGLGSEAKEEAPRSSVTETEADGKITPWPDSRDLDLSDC

[20] = Binding affinity to sodium channel site 2 at 10 uM by displacement assay
Rattus norvegicus [21] = assay: Antinociceptive activity in formalin-treated Sprague-Dawley rat model assessed as reduction in hind paw flinches at 17 mg/kg, po measured during 11 to 60 mins of phase 2 flinches; format: functional; set-up: scale not given: the % may be the effect or the level left
Procedure, shortened: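 Male Sprague-Dawley rats dosed po in 0.5% methylcellulose 1 h before assay. A 0.5 g metal band was glued to the right hind paw 1 h beforehand. 2.5% formalin (50 μL) was injected sc into the dorsal right hind paw. An electromagnetic detector counted flinches for 60 min; phase II is 11-60 min post-injection.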

Mus musculus [22] = assay: Anticonvulsant activity against maximal electroshock-induced seizures in CD1 mouse model at 10 mg/kg, po treated 30 mins before electroshock application; format: functional, organism-based; set-up: dose 10 mg/kg; procedure, shortened: as §2

Sodium-dependent serotonin transporter (Homo sapiens), sequence (P31645 whole entry, looked up): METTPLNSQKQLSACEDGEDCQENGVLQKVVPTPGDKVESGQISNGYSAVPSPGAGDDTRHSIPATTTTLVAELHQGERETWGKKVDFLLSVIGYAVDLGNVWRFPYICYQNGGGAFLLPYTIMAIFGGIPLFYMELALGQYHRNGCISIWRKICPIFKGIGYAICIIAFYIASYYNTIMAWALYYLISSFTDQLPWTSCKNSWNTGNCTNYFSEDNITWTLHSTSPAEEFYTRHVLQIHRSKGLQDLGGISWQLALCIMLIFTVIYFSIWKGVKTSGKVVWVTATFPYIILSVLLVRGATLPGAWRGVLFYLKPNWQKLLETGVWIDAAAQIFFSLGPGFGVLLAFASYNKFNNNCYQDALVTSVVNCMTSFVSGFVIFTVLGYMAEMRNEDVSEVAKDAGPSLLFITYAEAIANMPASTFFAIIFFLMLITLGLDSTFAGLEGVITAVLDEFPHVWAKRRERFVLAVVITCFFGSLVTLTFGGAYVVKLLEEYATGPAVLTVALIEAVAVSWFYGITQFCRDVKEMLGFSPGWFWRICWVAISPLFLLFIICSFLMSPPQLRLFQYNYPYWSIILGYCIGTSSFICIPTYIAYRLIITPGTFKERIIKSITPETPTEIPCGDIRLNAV

In the case of `Cn1/c(=N/NC(=O)CC2CCCC2)sc2cc(OC(F)(F)F)ccc21`, the Activity [1] is reported as 20%, the Activity (Rattus norvegicus [2]) is reported as 28% and the Activity [3] is reported as 0%. It also gave an Activity (Rattus norvegicus [4]) of 0%, an EC50 (Mus musculus [5]) of less than 10 mg/kg and an Activity [6] of 0%. The Activity (Mus musculus [7]) was “Active”.

`CC(C)OC(=O)N/N=c1\sc2cc(OC(F)(F)F)ccc2n1C` gave an Activity [1] of 14%, an Activity (Rattus norvegicus [8]) of 100% and an Activity [3] of 11%. The Activity [9] was 15%, the Activity [10] was 0% and the Activity (Rattus norvegicus [11]) was 47%. It also gave an ED50 (Rattus norvegicus [12]) of 16.2 mg/kg, an Activity [13] of 10% and an Activity [14] of 0%. The Activity (Rattus norvegicus [4]) was 19%, the Activity [15] was 0% and the Activity [16] was 0%. It also gave an EC50 (Mus musculus [5]) of 8.8 mg/kg, an Activity [17] of 0% and an Activity [18] of 19%. It also gave an Activity [19] of 0%, an Activity [6] of 11% and an Activity [20] of 35%. The Activity (Mus musculus [7]) was “Active”.

Work on `Cn1/c(=N/NC(=O)CC(C)(C)C)sc2cc(OC(F)(F)F)ccc21` yielded an Activity [1] of 0%, an Activity [3] of 0% and an Activity (Rattus norvegicus [21]) of 55%. The ED50 (Rattus norvegicus [12]) was 20 mg/kg, the Activity (Rattus norvegicus [4]) was 0% and the Activity (Mus musculus [22]) was “Active”. The EC50 (Mus musculus [5]) was 4.4 mg/kg and the Activity [6] was 0%.
